Results as given in the EternaBench riboswitch data.

Tested on: MS2 coat protein
Assay: apparent Kd, MS2 coat protein; higher = weaker binding; RNA-MaP array; FMN 200 µM where present
In short: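 Stalled E. coli RNA polymerase produced the designs on Illumina sequencing-chip clusters. SNAP-549-labelled MS2 coat protein was added from 0.7 or 1.5 nM, doubling to 3 µM, without and then with constant ligand, in 100 mM Tris-HCl pH 7.5, 80 mM KCl, 4 mM MgCl2, BSA, DTT, yeast tRNA and Tween-20. The apparent Kd is the median of filtered per-cluster fits of green signal normalised to red-channel RNA signal and control-cluster median Fmax.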

[1] = designed as: OFF switch for flavin mononucleotide, no ligand
[2] = ligand present: flavin mononucleotide, designed as: OFF switch for flavin mononucleotide
[3] = designed as: ON switch for flavin mononucleotide, no ligand
[4] = ligand present: flavin mononucleotide, designed as: ON switch for flavin mononucleotide

Row | Sequence | apparent Kd [1] [µM] | apparent Kd [2] [µM] | apparent Kd [3] [µM] | apparent Kd [4] [µM]
1 | UUCAGCUCGUGAGGAUAUACAACACUGCUUCGGCAGUGUAUUAAGAUCACAUGAGGAUCACCCAUGUAGAAGGCACGAGCUGAU | 0.0148 | 0.29 |  | 
2 | AAACACGGACAUGAGGAUCACCCAUGUGGCGAAAGCCUUGGGAGAAGGCCGAUAGCAAAGCUAUCGGAGGAUAUCCAUACCGUG |  |  | 0.0198 | 0.00772
3 | UGGAAACAUGAGGAUCACCCAUGUAAAAGGUGGUUAGGAUAUGCAAAACGGAAAACGAAAGCAGAAGGGACAAAAA |  |  | 0.412 | 0.302
4 | GCUAUCGAUGUAGGAUAUGCUAUAGAAACUAUGGCAGAAGGACAUGAGGAUCACCCAUGUCAAUGGAUGGAGAGAAGAGAUGGC | 0.0267 | 0.0687 |  | 
5 | GUGCACAUUCGAGGAUAUCGGAGAGGAGUCCUUCGAGAAGGCGAUUCGUGCUGUGUUAUUCUGGACAUGAGGAUCACCCAUGUG |  |  | 0.0508 | 0.0278
6 | UGUCGGAGCAGAGGAUAUUACAUGAGGAUCACCCAUGUAUGAACCAAUAGCUGGAAACAGCAUUGUAAGAAGGCUGCUCCGACA | 0.00475 | 0.0121 |  | 
7 | GGAUAGGACAGAGGAUAUACGUGCUAGAGAUACUAGGAAAAUUUCCUCACAUGAGGAUCACCCAUGUAGAAGGCUGUCCUAUCG | 0.305 | 0.0517 |  | 
8 | GAGUGACAUGAGGAUCACCCAUGUGAGGAUAUCGGACGGACCAAAUUAACAAUAAUUGCGAGAAGGCACAUCGG | 0.0602 | 0.0923 |  | 
9 | GUGCGGUAGGAGAAGGACGGAGGCUUCAUUACAUACAUGAGGAUCACCCAUGUAGGAUAUCCUACCUCACGCGGCCUCCUCCUG | 0.00644 | 0.00679 |  | 
10 | GUUGAGUGAGAGAAGGCCAGUUGGGAAAAUGAUCGACAGUGUACAGCGUGGAGGAUAUCUCAACAUGAGGAUCACCCAUGUAUA |  |  | 0.186 | 0.0123
11 | GGUUGUCAUAGUCAUCCUUUCCGUACAUGAGGAUCACCCAUGUAGGAUAUGCUGCUCUCGGUGUGGCAGAAGGGCGUGUGUCUU | 0.0178 | 0.0189 |  | 
12 | CUUAUGUGAGGAUAUCAGUAGUGAUACGAUAGUAUUACUGCUGAGAAGGCACAUGAGGAUCACCCAUGUUCCUC | 0.117 | 0.422 |  | 
13 | UCGGCGCGAGGAUAUGCGGCUGGUGCUUCGGGCUCUGGCGUACAUGAGGAUCACCCAUGUAGAAGGCGCGCCGC | 0.0131 | 0.0143 |  | 
14 | GGUGCGAUGUAGAAGGCAGAUCUGAUUCAGAUCUGAGGAUAUACAUGAGGAUCACCCAUGUUAAGGCACCGCACGAGAGUGCAA | 0.0074 | 0.0137 |  | 
15 | GGAUUACAUGAGGAUCACCCAUGUGAGGAUAUCGAUGUCCUCAAUCCCGUGCGGGACUCGAGAAGGCACUUGGA | 0.063 | 0.0488 |  | 
16 | GGAUCGUAUGUCAGGAUAUACCACUGGAUACAGUGGUAGAAGGGACAUGAGGAUCACCCAUGUCUUAUCGAUCC | 0.0132 | 0.0183 |  | 
17 | AAGAACAUUGACAUGAGGAUCACCCAUGUUGCAGCUAGCUACAGAAGGCACGCGGUACCAAAGGGUGAGGAUAUGUAGGGCCAU |  |  | 0.0934 | 0.0172
18 | UUUUUACAUGAGGAUCACCCAUGUGAGGAUAUGGUUUCGCUGGCCGUAGCCAGUGGAACCAGAAGGCGCGUGAU | 0.095 | 0.136 |  | 
19 | UCGAACUUUCAUGUAAUUCGCACAUGAGGAUCACCCAUGUACGAGGAUAUGUACCUGAACGGCUAACAGAAGGCGUACUGGGCA | 0.242 | 0.0833 |  | 
20 | AUCUUGUCAGGAUAUCGUACAAUAUGGAAAACAUAGAGGUACGAGAAGGGACAUGAGGAUCACCCAUGUAAAAC | 0.0402 | 0.0846 |  | 
21 | CAUACAGUAGUUAGGAUAUUGCAACGUAUACGGAUCGAGAAGGGACAUGAGGAUCACCCAUGUAGAUUGUAAAG | 0.0376 | 0.0307 |  | 
22 | GGACGUCUCAUUAACAUGAGGAUCACCCAUGUCAAAAGACAUGAGGAUAUGGAACCUAAUUGGUUCCAGAAGGCAUGGACGUCC |  |  | 0.802 | 0.0626
23 | GAGUGACAUGAGGAUCACCCAUGUGAGGAUAUCGGACGGACCAAAUUAACAAUAAAUGCGAGAAGGCACAUCGG | 0.0585 | 0.0816 |  | 
24 | UAGGACUACGUAGGAUAUGUAGGAUAUUCCUACAUGAGGAUCACCCAUGUUAGCAUGUAAGUAGGACAGAAGGACGUGGUAAAU |  |  | 0.695 | 0.0799
25 | GAGUUUACGUUUGUCACUUUGCGAGAGGAUAUGGAAAACUUGACAUGAGGAUCACCCAUGUUUUAUCAGAAGGCUCGAGUACGA |  |  | 0.0102 | 0.00609
26 | GAUAGGACAGAGAAGGACGUAGCUAGAGAUACUAGCAUAAAGGUCCAAACAUGAGGAUCACCCAUGUAGGAUAUCUGUCCUAUC | 0.00647 | 0.00692 |  | 
27 | AAAGAAGAAAGACAGGAUAUGGAUGGGUAAACAUGAGGAUCACCCAUGUAUAAGAAAGAAAGAAACCAGAAGGGUCAAAAGAAAA |  |  | 0.165 | 0.0336
28 | UGAAGAAAGUAGAAGGUAGUCUUAAAAUAGGACUAAGGAUAUACAUGAGGAUCACCCAUGUACUCCUUUAAUAUCUUUGAAAUA | 0.0055 | 0.00542 |  | 

Row | Sequence | apparent Kd [1] [µM] | apparent Kd [2] [µM] | apparent Kd [3] [µM] | apparent Kd [4] [µM]
29 | AUGGUUCACUCAGGAUAUGUAUCACCUCGUUACCAACAUGAGGAUCACCCAUGUCCGUGGCUCGGACAGAAGGGAGAAGAACCG |  |  | 0.581 | 0.232
30 | AUCAGCUCGUCAGGAUAUACGGCACUGCGUCAGCAGUGUGGUAAGAUCACAUGAGGAUCACCCAUGUAGAAGGGACGAGCUGAU | 0.00806 | 0.0846 |  | 
31 | UACAAUCUAUCUGAGGAUAUCAUGAAAAAAACAUGAGGAUCACCCAUGUGCAGGAAAACUGCAUAUGAGAAGGCAGAUAGAUUGG |  |  | 0.736 | 0.0289
32 | UUGGACGUCGUAGGAUAUGUAGGAUAUUCCUACAUGAGGAUCACCCAUGUUGCCAUGGAAGAAGGACAGAAGGACGAUGUCCAU |  |  | 0.253 | 0.00448
33 | AAUAAACUAGGAUAUACAUGAGGAUCACCCAUGUGUCGCCACGUGCUUGCUCACUCGUGUAGAAGGAGUACGGA | 0.0385 | 0.0731 |  | 
34 | GCCCUUCGAGGAUAUACAUGAGGAUCACCCAUGUCCGGAGUUCCGAGGCGGCCCAUAUGUAGAAGGCGAACUUU | 0.0434 | 0.067 |  | 
35 | ACAAGAUCAGGAUAUACAUGAGGAUCACCCAUGUAUUUCAAAAAGGGACUUUCUUUAUGUAGAAGGGAUCUUGU | 0.0508 | 0.0672 |  | 
36 | GUGGUACAUGAGGAUCACCCAUGUCAGGAUAUCGUGUGUUUUUUUUCGGCCGCGCGCGCGAGAAGGGACGUCUU | 0.0216 | 0.0216 |  | 
37 | UCAAGUAUGUAGGAUAUCGAUGUCUUCGGACAUCGAGAAGGACGUACAUGAGGAUCACCCAUGUAACUUGCAUG | 0.0605 | 0.0374 |  | 
38 | UAAAACCUAGGAUAUACAUGAGGAUCACCCAUGUUCGAAGGAGCCCAAGUGACUUCUAGUAGAAGGAGGGCGAA | 0.0188 | 0.023 |  | 
39 | GUGUACGGAGGAUAUAUGUGGCGAGCAUACGCUCGAGCUUCACAUGAGGAUCACCCAUGUAGAAGGCUGUGCAC | 0.019 | 0.102 |  | 
40 | UUCGUGCAGCUUUGCUGUACGCGUACAUGAGGAUCACCCAUGUAGGAUAUGGUAGGCAAAGUUUACUAGAAGGAUAUAGUGAUC | 0.0132 | 0.0143 |  | 
41 | ACCUCACAUGAGGAUCACCCAUGUCAGGAUAUCUAAUGUAGUAGCGUUCCCGACGCUAAGAGAAGGGACAUUAA | 0.0159 | 0.022 |  | 
42 | UAAUCUCAGAUAGGAUAUAUAGGAUGAUUUAAGACCGAACAUGAGGAUCACCCAUGUGAUUAUUCGUAGAAGGAUCAAUGACCC |  |  | 0.122 | 0.114
43 | GUGUACGGAGGAUAUAUAUGGGCAGGCUGACCUGCAGCUUCACAUGAGGAUCACCCAUGUAGAAGGCUGUGCAC | 0.0316 | 0.132 |  | 
44 | CAUGUCCUCACAGGAUAUGCACCACUUUGUGGUGCAGAAGGGUGGAUACAUGAGGAUCACCCAUGUGGACAUGAUAUAUUUAAU |  |  | 0.608 | 0.0572
45 | AGCCACAGUUCAGGAUAUGCGGGCCGACUGGUAGCAGAAGGGAACAUGAGGAUCACCCAUGUAGGUCAUACGGGCUACGUCGAA | 0.0116 | 0.0456 |  | 
46 | AGUAACAGAGGAUAUACUGUUUUAUGUAUUUAUUAUUUUAAACAUGAGGAUCACCCAUGUAGAAGGCUGAAUAA | 0.0206 | 0.0203 |  | 
47 | AAGAAGGACGCAGGAUAUCCAGGACCUCCCGCAGGAGAAGGGCGAGACAUGAGGAUCACCCAGACAUGAGGAUCACCCAUGUAG | 0.0374 | 0.0372 |  | 
48 | GCAGCGUAUGUAGGAUAUCGGUCAGUUUCUGAUCGAGAAGGACAUGAGGAUCACCCAUGUAAAUUUCCGACUUUGUCGGGCUGC | 0.00704 | 0.00873 |  | 
49 | UCCUCGAUGUAGAAGGCCGCGUCCGGCUCACGCGGAGGAUAUACAUGAGGAUCACCCAUGUGUCUGUGGCUAAUAUGGUACGGA | 0.12 | 0.0144 |  | 
50 | CAGUACUGAGGAUAUACAUGAGGAUCACCCAUGUGUUCCAGCUGGGAAACUAGCAAAAGUAGAAGGCAGUACUG | 0.0255 | 0.395 |  | 
51 | UGUGUGUGGCAGGAUAUGCCGGUCGUUGGACGGGUAGAAGGGUCUACAUGAGGAUCACCCAUGUGGCCGGUUGG | 0.0184 | 0.0202 |  | 
52 | GCGUUCAUGUAGAAGGUACCUACAACAAAUUAUAACCGCUAGACACAUGAGGAUCACCCAUGUUGUAAGGAUAUACAUGAACGC |  |  | 0.0252 | 0.0171
53 | UGGAUCAUCGGAGGAUAUCAUGUAAAUACAUGAGGAUCACCCAUGUCGAUGGAGACAUCGGAGAUUGAGAAGGCCGAUGAUCCU |  |  | 0.437 | 0.0257
54 | GUGGUCAGACAUGAGGAUCACCCAUGUGGAAUAAAUAAGGAGAAGGAUAUGGAAUAUAGGAUAUACCAGAAGGUUUGGUUGGUG |  |  | 0.112 | 0.116
55 | UGGCGCAACAGAGGAUAUGCAUAGGCUGCCUUACAUGAGGAUCACCCAUGUGCAGAAGGCUGUUGCCAUUACAAGCGCACUAAU | 0.118 | 0.402 |  | 
